The values below come from publication PMC10864903 (Heliyon, 2024).

In brackets after ≈: the same amount, converted by molar mass.

For test [1], the system named is MTCC-1306 (Bacillus cereus). Nature of the test: Agar-disc diffusion, B. cereus. The format is cell-based. The conditions noted are these: MTCC1306, read-out: Diameter of Growth Inhibition Zone, B. cereus. (In agar diffusion tests the substance spreads into inoculated agar from a disc or well.)
Test [2] deals with B. cereus. Put plainly: Minimal inhibitory concentration, B. cereus. Type of test: cell-based. The note with it: Bacillus cereus, read-out: Minimal Inhibitory Concentration (MIC), B. cereus.
Test [3] deals with MTCC-96 (Staphylococcus aureus). Nature of the test: Agar-disc diffusion, S. aureus. The format is cell-based. The note with it: MTCC96, read-out: Diameter of Growth Inhibition Zone, S. aureus.
Test [4] concerns recultured (Enterobacter aerogenes). Put plainly: Agar-disc diffusion, E. aerogenes. The format is cell-based. The conditions noted are these: Klebsiella aerogenes, read-out: Diameter of Growth Inhibition Zone, E. aerogenes.
The test system of test [5] is MTCC-739 (Escherichia coli). Put plainly: Agar-disc diffusion, E. coli. The format is cell-based. The conditions noted are these: MTCC739, read-out: Diameter of Growth Inhibition Zone, E. coli.
For test [6], the system named is E. coli. Nature of the test: Minimal inhibitory concentration, E. coli. The conditions noted are these: Escherichia coli, read-out: Minimal Inhibitory Concentration (MIC), E. coli. Type of test: cell-based.
Test [7] deals with MTCC-2453 (Pseudomonas aeruginosa). Nature of the test: Agar-disc diffusion, P. aeruginosa. The format is cell-based. The conditions noted are these: MTCC2453, read-out: Diameter of Growth Inhibition Zone, P. aeruginosa.
For test [8], the system named is P. aeruginosa. Nature of the test: Minimal inhibitory concentration, P. aeruginosa. The note with it: Pseudomonas aeruginosa, read-out: Minimal Inhibitory Concentration (MIC), P. aeruginosa. Type of test: cell-based. The procedure, abridged: (§1)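 Agar disc diffusion against bacterial strains, following a previously reported method. Strains were P. aeruginosa MTCC-2453 and S. aureus MTCC-96. Test compounds were anthraquinone-linked coumarins. MIC was reported in µg/mL.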

Test [9] deals with S. aureus. Nature of the test: Minimal inhibitory concentration, S. aureus. The format is cell-based. The conditions noted are these: Staphylococcus aureus, read-out: Minimal Inhibitory Concentration (MIC), S. aureus. The procedure, abridged:
as §1

Test [10] deals with Tyrosinase from mushrooms. Put plainly: Mushroom tyrosinase inhibition, L-dopa as substrate. Type of test: biochemical. The conditions noted are these: mean ± SD of three experiments.

As a reminder, the zone of inhibition is the size of the clear area around the sample on an inoculated plate. With `O=C(O)c1cn(C2CC2)c2cc(N3CCNCC3)c(F)cc2c1=O` [Ciprofloxacin, ciprofloxacin], the zone of inhibition at 100 µg/disc in test [1] turned out to be 22 mm; in test [3] it was 25 mm; in [4] it was 30 mm; in test [5] it was 27 mm; in [7], 26 mm. Besides, the MIC in test [2] turned out to be 2 µg/mL (≈ 6.04 µM); in test [6], 0.5 µg/mL (≈ 1.51 µM); in test [8] it was 1 µg/mL (≈ 3.02 µM); in test [9], 1 µg/mL (≈ 3.02 µM).

For the compound `O=c1cc(CO)occ1O` [Kojic acid, kojic acid], the “Tyrosinase inhibitory activity (%) at 25 μg/mL” value in [10] (25 μg/mL) worked out at 55.67 ± 0.12%. Also, the “Tyrosinase inhibitory activity (%) at 50 μg/mL” value in test [10] (50 μg/mL) is recorded as 68.62 ± 0.32%. For the same compound, the “Tyrosinase inhibitory activity (%) at 100 μg/mL” value in test [10] (100 μg/mL) is on record as 85.54 ± 0.23%.
